# EBI2 block: antagonists of human EBI2 receptor; P32249; EBI2 beta-arrestin recruitment, luminescence, 7a,25-OHC stimulated; inhibition, % at 5 µM; 0.81% of 360,000 active; AID 651636; in the data active = inhibition above about 38%;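 note: enzyme fragment complementation signal reports receptor beta-arrestin coupling in cells; 0% = agonist plus DMSO wells and 100% = wells without agonist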
# CXCR6 inh: blocks human CXCR6 beta-arrestin recruitment; inhibition, % at 20 µM; CHO-K1 PathHunter CXCR6 beta-arrestin, luminescence; O00574; 0.36% of 360,000 active; AID 602244; in the data active = inhibition above about 34%, passing the limit was not always enough;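 note: antagonist mode with CXCL16 agonist at 10 nM final; 0% = 10 nM CXCL16 with DMSO and 100% = unstimulated wells without agonist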
# CCR6 antag: CCR6 (human) receptor antagonism | CHO-K1 CCR6 PathHunter beta-arrestin, luminescence, CCL20-stimulated | inhibition, % at 20 µM | 0.49% of 340,000 active | AID 493098 | P51684;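 active = compounds whose inhibition of the agonist-driven luminescence signal at 20 µM reaches about 50%, limit read from the data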;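 note: cells stimulated with CCL20 at 14 nM final; plate controls were DMSO with CCL20 for no effect and DMSO without agonist for full effect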
# Target sequence (P51684 whole entry, looked up): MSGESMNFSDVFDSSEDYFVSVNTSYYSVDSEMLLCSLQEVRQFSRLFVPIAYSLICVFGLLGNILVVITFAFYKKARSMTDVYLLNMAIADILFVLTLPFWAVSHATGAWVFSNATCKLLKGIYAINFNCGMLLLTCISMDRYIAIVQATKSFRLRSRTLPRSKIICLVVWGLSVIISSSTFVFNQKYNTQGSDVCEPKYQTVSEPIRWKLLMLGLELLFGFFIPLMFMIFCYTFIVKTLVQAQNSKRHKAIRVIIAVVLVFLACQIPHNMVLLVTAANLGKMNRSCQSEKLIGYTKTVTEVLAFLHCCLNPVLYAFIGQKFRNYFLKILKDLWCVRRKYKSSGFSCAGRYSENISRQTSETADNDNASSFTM
# APJ ag: APJ receptor agonism. P35414. CHO-K1 APJ PathHunter beta-arrestin, luminescence; 0% DMSO wells, 100% apelin. activation, % at 20 µM. 0.11% of 330,000 active. AID 2520;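 active = activation more than six SD over the plate average, tested at 20 µM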;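 note: 0% = DMSO alone and 100% = apelin-13 at 10 nM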
#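 system = engineered CHO-K1 APJ arrestin reporter cells | input = 1000 cells per well | timing = overnight seeding, 90 min compound at 25 °C, 1 h detection | measured by = enzyme-fragment complementation luminescence | read-out = beta-arrestin recruitment to APJ as agonist activity, luminescent signal | control set = negative DMSO alone, positive Apelin-13 at 10 nM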
# APJ antag: APJ receptor antagonism | inhibition, % at 20 µM | 0.32% of 330,000 active | CHO-K1 APJ beta-arrestin complementation, luminescence | P35414;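 active = inhibition above about 40% at 20 µM, limit read from the data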;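 note: cells challenged with 10 nM apelin-13 agonist together with compound; plate controls were apelin-13 plus DMSO wells for no effect and DMSO wells lacking apelin-13 for full effect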
# APJ antag confirm: confirmation of human APJ apelin receptor antagonists. inhibition, % at 20 µM. 66% of 950 active. APJ beta-arrestin recruitment, luminescence, antagonist mode. AID 2766. shares compounds with APJ antag; in the data active = inhibition above about 50%
# * = called active by the depositor; nt = not tested or not shown. Only some compounds are listed: those with a hit (about 1.5% of all), similar ones and a draw of the others.
SMILES,EBI2 block,CXCR6 inh,CCR6 antag,APJ ag,APJ antag,APJ antag confirm
CN(c1ccccc1)c1nc(N2CCCC2)nc(-n2ccnc2)n1,32,9,22,-1,22,nt
Cc1[nH]n(-c2ccccc2)c(=O)c1C(C[N+](=O)[O-])c1ccc(F)cc1 (stereo unspecified),-16,11,16,1,45*,16
CC1(C)Cc2nc3sc4c(=O)n(Cc5ccccc5)cnc4c3cc2CS1,12,2,12,-1,59*,20
O=C(NC(O)C(=O)c1ccccc1)c1cccs1 (stereo unspecified),-2,21,41,-11,48*,25
NS(=O)(=O)c1ccc(NC(=O)COC(=O)CCc2nc3ccccc3c(=O)[nH]2)cc1,3,6,3,-4,45*,31
O=C(CCNS(=O)(=O)c1ccc(Br)cc1)Nc1cccc(F)c1,1,2,16,-2,9,nt
Cc1ccc(OCC(=O)OCC(=O)c2cccc([N+](=O)[O-])c2)cc1C,24,39,51*,-19,57*,55*
COc1ccc(NC(=O)CSc2nnc(-c3ccccn3)n2-c2ccccc2)cc1OC,-5,-2,-14,0,41*,-16
O=C(OCn1ncc(Cl)c(Cl)c1=O)c1ccc(F)cc1,nt,nt,nt,-3,24,nt
COc1cc(/C=C2/SC(=S)N(C)C2=O)ccc1OC(=O)c1ccco1,0,28,49,-5,46*,48
CC(=O)Nc1ccc(NC(=O)CCC(=O)OCC(=O)c2cccc([N+](=O)[O-])c2)cc1,15,27,38,-10,47*,86*
Cc1cccc(/C(N)=N/OC(=O)Cc2cccc3ccccc23)c1,3,-14,-10,0,-14,nt
Cc1ccc(C(=O)COC(=O)CNC(=O)C(c2ccccc2)c2ccccc2)cc1[N+](=O)[O-],10,23,58*,-15,64*,67*
COc1ccccc1NC(C)C(=O)Nc1ccc(C(C)=O)cc1 (stereo unspecified),12,-2,-2,3,12,nt
Fc1ccc(COc2ccc(Br)cc2CNCc2ccncc2)cc1,14,0,2,0,1,nt
NC1=NC(c2ccccc2)CC(=O)N1 (stereo unspecified),-2,-7,-6,nt,nt,nt
CCCNC(=O)C1(C)CCN(C(=O)c2c(F)ccc(C)c2F)C1 (stereo unspecified),-8,-2,nt,nt,nt,nt
CSc1cccc(N=C2C(=O)Nc3ccccc32)c1,-1,34,54*,-10,45*,110*
O=C(Cc1coc(-c2ccc(F)cc2)n1)NC1CCCCC1,1,1,5,-3,60*,20
O=C(C1CCN(S(=O)(=O)c2cccs2)CC1)N1CCCC(C(F)(F)F)C1 (stereo unspecified),1,-4,12,-7,3,nt
CCc1ccccc1N(CC(=O)NC1CCCC1)C(=O)CNC(=O)c1cccs1,-2,-1,8,0,20,nt
CCC(=O)Nc1ccc(S(=O)(=O)N2CCCCC2)cc1OC,1,11,-10,-4,41*,-34
Cc1nc(-n2[nH]c3c(c2=O)CCCC3)[nH]c(=O)c1Cc1ccccc1,-8,41*,74*,-10,50*,81*
CC(NC(=O)COC(=O)/C=C/c1cccc(F)c1)c1ccccc1 (stereo unspecified),17,-7,0,-3,5,nt
CCOC(=O)C1=CCN(S(=O)(=O)c2ccccc2F)C1c1cccc(Cl)c1 (stereo unspecified),-26,4,nt,nt,nt,nt
COC(=O)C(C#N)c1nc2ccccc2nc1N1CCN(Cc2ccc3c(c2)OCO3)CC1 (stereo unspecified),nt,nt,nt,-1,-5,nt
CC1CCCCN1S(=O)(=O)c1ccc(C(=O)N(CCCN(C)C)c2nc3ccc(Br)cc3s2)cc1 (stereo unspecified),-12,-11,16,18,48*,37
C=CCNC(=S)Nc1cc(S(=O)(=O)N2CCOCC2)ccc1-n1cncn1,-2,13,26,0,9,nt
CC(C)C[C@@H]1O[C@H](CCc2ccccc2)Cc2[nH][nH]c(=O)c21,3,-8,nt,nt,nt,nt
